ChEMBL document CHEMBL1130209, “A novel series of 2,5-substituted tryptamine derivatives as vascular 5HT1B/1D receptor antagonists” (J Med Chem, 1997)

What was measured:
[1] = biological target: T1, Adrenergic receptor alpha-2 (Rattus norvegicus, UniProt P22086+P19328+P22909); assay: Affinity pKi for Alpha-2 adrenergic receptor was measured in rat cortex homogenates.; type: tissue-based
T1 sequence (P22086 whole entry): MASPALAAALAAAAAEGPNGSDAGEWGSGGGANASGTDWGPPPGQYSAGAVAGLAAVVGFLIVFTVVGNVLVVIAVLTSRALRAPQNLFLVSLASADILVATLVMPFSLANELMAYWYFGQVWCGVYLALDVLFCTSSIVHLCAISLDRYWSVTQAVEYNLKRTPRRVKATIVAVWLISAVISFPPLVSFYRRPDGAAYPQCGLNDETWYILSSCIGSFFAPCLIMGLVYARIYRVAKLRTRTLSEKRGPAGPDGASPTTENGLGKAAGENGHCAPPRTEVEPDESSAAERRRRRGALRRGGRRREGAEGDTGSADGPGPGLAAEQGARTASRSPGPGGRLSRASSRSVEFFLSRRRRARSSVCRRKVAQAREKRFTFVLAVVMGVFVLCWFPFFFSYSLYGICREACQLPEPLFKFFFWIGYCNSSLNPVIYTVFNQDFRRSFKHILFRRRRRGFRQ
T1 sequence (P19328 whole entry): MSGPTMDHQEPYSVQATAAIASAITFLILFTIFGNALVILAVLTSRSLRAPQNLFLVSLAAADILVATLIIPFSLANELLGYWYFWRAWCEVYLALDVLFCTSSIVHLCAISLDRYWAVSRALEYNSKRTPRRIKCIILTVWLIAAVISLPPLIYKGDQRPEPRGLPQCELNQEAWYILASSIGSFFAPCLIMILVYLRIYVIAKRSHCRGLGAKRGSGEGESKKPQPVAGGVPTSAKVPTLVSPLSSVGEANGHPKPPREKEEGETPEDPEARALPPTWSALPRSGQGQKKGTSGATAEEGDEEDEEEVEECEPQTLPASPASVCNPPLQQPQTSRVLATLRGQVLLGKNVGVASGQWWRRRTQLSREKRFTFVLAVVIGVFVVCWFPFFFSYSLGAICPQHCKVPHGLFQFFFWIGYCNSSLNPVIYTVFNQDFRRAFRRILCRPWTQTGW
T1 sequence (P22909 whole entry): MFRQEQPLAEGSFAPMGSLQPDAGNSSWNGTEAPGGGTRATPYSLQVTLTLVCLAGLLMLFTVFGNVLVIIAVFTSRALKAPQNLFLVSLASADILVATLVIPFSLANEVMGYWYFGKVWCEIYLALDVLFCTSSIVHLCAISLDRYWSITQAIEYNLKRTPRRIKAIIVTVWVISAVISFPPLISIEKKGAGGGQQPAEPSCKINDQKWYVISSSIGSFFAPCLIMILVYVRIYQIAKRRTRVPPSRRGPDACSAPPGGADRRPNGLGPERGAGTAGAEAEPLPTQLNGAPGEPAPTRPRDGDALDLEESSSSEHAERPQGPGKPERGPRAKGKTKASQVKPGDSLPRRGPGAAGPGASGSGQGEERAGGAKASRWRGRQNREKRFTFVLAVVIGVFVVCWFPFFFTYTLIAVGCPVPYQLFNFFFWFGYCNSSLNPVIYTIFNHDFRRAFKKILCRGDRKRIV
Summary of the method: (§1)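 Competition binding with rat cortex homogenate: radioligand near its KD plus a wide range of test drug concentrations in duplicate, 30 min at 27 °C. Buffer 50 mM TRIS-HCl, 5 mM CaCl₂, 0.1% (w/v) ascorbate, 10 mM pargyline. Nonspecific binding defined with excess cold 5HT. Rapid filtration with ice-cold buffer wash, liquid scintillation count. pKi is the mean of at least three estimates.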

[2] = biological target: 5-hydroxytryptamine receptor 7 (Homo sapiens) (UniProt P34969); assay: The dissociation equilibrium constant (pKB=-log KB) of compound was determined against the vascular 5-hydroxytryptamine 7 receptor in the endothelium denuded rabbit jugular vein.; details: Oryctolagus cuniculus; target entry is the homologue from another species
5-hydroxytryptamine receptor 7 (Homo sapiens), sequence (P34969 whole entry): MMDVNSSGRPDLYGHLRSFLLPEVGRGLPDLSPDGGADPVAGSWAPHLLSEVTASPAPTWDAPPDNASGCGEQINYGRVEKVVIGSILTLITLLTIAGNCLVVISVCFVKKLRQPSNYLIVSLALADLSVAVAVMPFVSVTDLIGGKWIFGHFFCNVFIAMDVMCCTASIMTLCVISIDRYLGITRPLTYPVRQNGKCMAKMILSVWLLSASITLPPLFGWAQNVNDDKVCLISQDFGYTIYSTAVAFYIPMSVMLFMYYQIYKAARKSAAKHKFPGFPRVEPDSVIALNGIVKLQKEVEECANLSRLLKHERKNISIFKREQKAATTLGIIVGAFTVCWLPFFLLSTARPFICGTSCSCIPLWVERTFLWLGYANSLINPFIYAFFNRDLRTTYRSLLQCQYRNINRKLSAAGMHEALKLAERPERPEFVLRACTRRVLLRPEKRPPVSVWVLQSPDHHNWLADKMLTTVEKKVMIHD

[3] = Half life of compound was determined in mouse plasma; type: ADME, organism-based
[4] = biological target: 5-hydroxytryptamine receptor 2A (Homo sapiens) (UniProt P28223); assay: Dissociation equilibrium constant against the vascular 5-hydroxytryptamine 2A receptor in the rabbit […] aorta; type: tissue-based; details: Oryctolagus cuniculus, target entry is the homologue from another species
5-hydroxytryptamine receptor 2A (Homo sapiens), sequence (P28223 whole entry): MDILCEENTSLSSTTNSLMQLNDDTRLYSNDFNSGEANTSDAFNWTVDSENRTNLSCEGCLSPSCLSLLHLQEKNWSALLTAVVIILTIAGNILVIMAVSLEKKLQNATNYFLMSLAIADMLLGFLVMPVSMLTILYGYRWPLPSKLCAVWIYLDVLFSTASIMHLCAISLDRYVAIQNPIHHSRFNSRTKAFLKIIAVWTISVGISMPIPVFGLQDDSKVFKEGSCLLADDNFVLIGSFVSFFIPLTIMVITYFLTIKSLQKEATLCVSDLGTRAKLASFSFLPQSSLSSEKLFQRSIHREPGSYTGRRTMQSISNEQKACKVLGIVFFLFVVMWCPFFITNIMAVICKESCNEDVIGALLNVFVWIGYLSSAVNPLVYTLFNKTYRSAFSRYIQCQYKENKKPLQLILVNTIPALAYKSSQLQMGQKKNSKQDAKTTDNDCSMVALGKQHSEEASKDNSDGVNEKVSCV

D(2) dopamine receptor = D(2) dopamine receptor (Rattus norvegicus, UniProt P61169); assay: Affinity pKi for Dopamine receptor D2 was measured in rat cortex homogenates; type: tissue-based; summary of the method: as §1
D(2) dopamine receptor, sequence (P61169 whole entry): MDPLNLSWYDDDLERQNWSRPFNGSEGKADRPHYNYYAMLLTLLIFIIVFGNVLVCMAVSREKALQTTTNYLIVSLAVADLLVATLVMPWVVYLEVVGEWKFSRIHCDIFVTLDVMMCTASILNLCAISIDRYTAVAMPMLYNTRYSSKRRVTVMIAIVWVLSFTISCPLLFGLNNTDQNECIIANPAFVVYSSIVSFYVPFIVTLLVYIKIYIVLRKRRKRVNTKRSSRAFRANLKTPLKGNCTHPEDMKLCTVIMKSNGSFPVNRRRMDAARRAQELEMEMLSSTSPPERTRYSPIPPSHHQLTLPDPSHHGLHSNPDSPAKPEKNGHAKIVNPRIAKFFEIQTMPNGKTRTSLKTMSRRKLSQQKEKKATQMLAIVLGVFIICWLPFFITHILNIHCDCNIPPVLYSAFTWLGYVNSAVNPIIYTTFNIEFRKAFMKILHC

For `CCOC(=O)c1[nH]c2ccc(CCN3C(=O)CNC3=O)cc2c1CCN(C)C`, which “Log Ki” value [1] is on record?
Its value is -5.25.

What about the pKB [2] of the same compound?
Its pKB is 5.5.

What about the half-life [3] of the same compound?
The half-life was 12 min.

What about the pKB [4] of the same compound?
The pKB was 5.8.

What about the Ki (D(2) dopamine receptor) of the same compound?
Its Ki is 10.7 µM.
